From ChEMBL document CHEMBL4177575 (Bioorg Med Chem, 2017)

Experiments:
MCF7 = assay: Cytotoxicity against human MCF7 cells assessed as reduction in cell viability incubated for 72 hrs by MTT assay; format: functional, cell-based; conditions: MCF7, 72 h
Summary of the method: (§1)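 Cells grown in MEM with 10% FBS; about 4×10^3 cells per well, pre-incubated 24 h at 37 °C in 5% CO2, then exposed to compound for 72 h. Seven concentrations, threefold serial dilution from 100 ug/mL initial. MTT at 5 µg/mL terminal concentration for 4 h; formazan dissolved in DMSO, absorbance read at 492 nm against 630 nm reference. IC50 is the average of two determinations.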

HepG2 = assay: Cytotoxicity against human HepG2 cells assessed as reduction in cell viability incubated for 72 hrs by MTT assay; format: functional, cell-based; conditions: HepG2, 72 h; summary of the method: as §1
A549 = assay: Cytotoxicity against human A549 cells assessed as reduction in cell viability incubated for 72 hrs by MTT assay; format: functional, cell-based; conditions: A549, 72 h; summary of the method: as §1
PC-3 = assay: Cytotoxicity against human PC3 cells assessed as reduction in cell viability incubated for 72 hrs by MTT assay; format: functional, cell-based; conditions: PC-3, 72 h; summary of the method: as §1
[1] = molecular target: Serine/threonine-protein kinase B-raf (Homo sapiens, UniProt P15056); assay: Inhibition of BRAF (unknown origin) incubated for 10 mins using FAM-labeled peptide and ATP by mobility shift assay
Sequence of Serine/threonine-protein kinase B-raf (P15056 whole entry): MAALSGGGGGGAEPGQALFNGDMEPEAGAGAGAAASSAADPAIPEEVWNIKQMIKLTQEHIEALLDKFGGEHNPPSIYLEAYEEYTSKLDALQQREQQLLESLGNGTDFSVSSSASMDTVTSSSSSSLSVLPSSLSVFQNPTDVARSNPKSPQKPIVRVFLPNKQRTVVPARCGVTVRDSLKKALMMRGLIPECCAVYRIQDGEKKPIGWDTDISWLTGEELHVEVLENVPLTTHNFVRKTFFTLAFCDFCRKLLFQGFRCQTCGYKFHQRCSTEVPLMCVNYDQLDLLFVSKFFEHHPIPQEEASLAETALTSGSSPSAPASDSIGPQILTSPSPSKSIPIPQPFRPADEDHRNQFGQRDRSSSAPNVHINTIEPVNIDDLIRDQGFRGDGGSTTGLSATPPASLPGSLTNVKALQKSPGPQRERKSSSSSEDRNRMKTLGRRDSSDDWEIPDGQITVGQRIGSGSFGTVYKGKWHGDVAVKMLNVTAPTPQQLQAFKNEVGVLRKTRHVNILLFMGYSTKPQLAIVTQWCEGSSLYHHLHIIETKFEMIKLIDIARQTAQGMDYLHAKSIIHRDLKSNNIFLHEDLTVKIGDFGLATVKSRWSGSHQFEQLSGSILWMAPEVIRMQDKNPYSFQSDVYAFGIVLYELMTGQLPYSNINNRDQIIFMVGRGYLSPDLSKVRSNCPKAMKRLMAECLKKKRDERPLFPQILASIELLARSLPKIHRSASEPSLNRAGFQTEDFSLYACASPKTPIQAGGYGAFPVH

[2] = molecular target: Vascular endothelial growth factor receptor 2 (Homo sapiens, UniProt P35968); assay: Inhibition of VEGFR2 (unknown origin) incubated for 10 mins using FAM-labeled peptide and ATP by mobility shift assay
Sequence of Vascular endothelial growth factor receptor 2 (P35968 whole entry): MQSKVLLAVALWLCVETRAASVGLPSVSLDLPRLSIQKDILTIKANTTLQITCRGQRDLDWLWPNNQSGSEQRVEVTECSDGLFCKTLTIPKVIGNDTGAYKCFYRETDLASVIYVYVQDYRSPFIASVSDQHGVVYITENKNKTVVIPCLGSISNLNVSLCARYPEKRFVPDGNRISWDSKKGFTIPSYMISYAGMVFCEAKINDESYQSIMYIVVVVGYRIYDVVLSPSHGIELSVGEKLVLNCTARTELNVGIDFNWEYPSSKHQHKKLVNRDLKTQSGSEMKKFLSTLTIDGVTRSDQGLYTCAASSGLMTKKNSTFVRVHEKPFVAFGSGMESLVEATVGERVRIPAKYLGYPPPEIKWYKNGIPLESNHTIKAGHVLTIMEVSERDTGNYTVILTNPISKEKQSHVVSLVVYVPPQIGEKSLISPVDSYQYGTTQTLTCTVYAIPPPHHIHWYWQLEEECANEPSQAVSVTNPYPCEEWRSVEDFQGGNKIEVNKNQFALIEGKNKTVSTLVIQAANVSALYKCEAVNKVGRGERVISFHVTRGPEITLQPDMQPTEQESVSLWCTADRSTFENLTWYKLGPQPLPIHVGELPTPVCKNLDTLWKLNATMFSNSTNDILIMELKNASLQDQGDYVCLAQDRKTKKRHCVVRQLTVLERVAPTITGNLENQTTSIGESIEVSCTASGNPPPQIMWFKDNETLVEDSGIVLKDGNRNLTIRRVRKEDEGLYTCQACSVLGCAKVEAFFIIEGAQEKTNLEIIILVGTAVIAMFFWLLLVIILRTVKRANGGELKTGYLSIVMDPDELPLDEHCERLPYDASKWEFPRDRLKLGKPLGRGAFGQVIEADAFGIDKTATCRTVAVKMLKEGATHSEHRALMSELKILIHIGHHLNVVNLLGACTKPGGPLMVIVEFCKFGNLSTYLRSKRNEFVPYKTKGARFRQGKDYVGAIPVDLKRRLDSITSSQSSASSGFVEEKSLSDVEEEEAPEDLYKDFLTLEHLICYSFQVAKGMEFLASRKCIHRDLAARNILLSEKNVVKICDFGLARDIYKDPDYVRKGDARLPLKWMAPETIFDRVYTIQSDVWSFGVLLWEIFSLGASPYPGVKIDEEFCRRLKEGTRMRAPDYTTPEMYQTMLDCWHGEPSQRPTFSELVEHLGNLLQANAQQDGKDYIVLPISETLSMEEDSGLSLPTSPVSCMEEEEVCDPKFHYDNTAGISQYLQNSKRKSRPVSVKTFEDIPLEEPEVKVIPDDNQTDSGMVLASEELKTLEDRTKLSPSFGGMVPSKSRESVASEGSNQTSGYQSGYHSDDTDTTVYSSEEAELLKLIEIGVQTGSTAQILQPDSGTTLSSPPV

Compound	IC50 (MCF7) [µM]	IC50 (HepG2) [µM]	IC50 (A549) [µM]	IC50 (PC-3) [µM]	IC50 [1] [µM]	IC50 [2] [µM]
CNC(=O)c1cc(Oc2ccc(C3=NNC(c4cccc([N+](=O)[O-])c4)C3)cc2)ccn1 (configuration not stated)	35.4	26.5				
CNC(=O)c1cc(Oc2ccc(C3=NNC(c4cccc(Cl)c4Cl)C3)cc2)ccn1 (configuration not stated)		4.99	12.1			
CNC(=O)c1cc(Oc2ccc(C3=NNC(c4ccc(Cl)c(Cl)c4)C3)cc2)ccn1 (configuration not stated)		14.4	10.7	36.2		
CNC(=O)c1cc(Oc2ccc(C3=NN(C(N)=S)C(c4ccc(F)cc4)C3)cc2)ccn1 (configuration not stated)		> 50	19.4	> 50		
CNC(=O)c1cc(Oc2ccc(C3CC(c4ccc([N+](=O)[O-])cc4)=NN3C(N)=S)cc2)ccn1 (configuration not stated)		> 50	> 50	> 50		
CNC(=O)c1cc(Oc2ccc(C3=NNC(c4ccc(Br)cc4)C3)cc2)ccn1 (configuration not stated)		57.6	21	> 50		
CNC(=O)c1cc(Oc2ccc(C3=NNC(c4cc(OC)c(OC)c(OC)c4)C3)cc2)ccn1 (configuration not stated)		24.3	37.1	28.3		
CNC(=O)c1cc(Oc2ccc(C3=NNC(c4ccc(F)cc4)C3)cc2)ccn1 (configuration not stated)	9.48	5.28	15.1	6.77		
CNC(=O)c1cc(Oc2ccc(C3=NN(C(N)=S)C(c4cccc(Cl)c4Cl)C3)cc2)ccn1 (configuration not stated)		1.89	> 50	15.9		
CNC(=O)c1cc(Oc2ccc(C3=NN(C(N)=S)C(c4cccc([N+](=O)[O-])c4)C3)cc2)ccn1 (configuration not stated)		> 50	> 50	> 50		
CNC(=O)c1cc(Oc2ccc(C3CC(c4ccc(Br)cc4)=NN3)cc2)ccn1 (configuration not stated)	15.3	16.9				
CNC(=O)c1cc(Oc2ccc(C3=NNC(c4ccc(Cl)cc4Cl)C3)cc2)ccn1 (configuration not stated)			6.93	7.3		
CNC(=O)c1cc(Oc2ccc(C3=NNC(c4ccccc4)C3)cc2)ccn1 (configuration not stated)	1.24	1.5	8.6	4.52	3.9	2.3
CNC(=O)c1cc(Oc2ccc(C3=NN(C(N)=S)C(c4ccc(Cl)cc4)C3)cc2)ccn1 (configuration not stated)		> 50	> 50	> 50		
CNC(=O)c1cc(Oc2ccc(C3=NNC(c4ccc([N+](=O)[O-])cc4)C3)cc2)ccn1 (configuration not stated)		> 50	19.5	> 50		
CNC(=O)c1cc(Oc2ccc(C3=NNC(c4ccc(OC)c(OC)c4OC)C3)cc2)ccn1 (configuration not stated)	9.94	15.7	19			
CNC(=O)c1cc(Oc2ccc(NC(=O)Nc3ccc(Cl)c(C(F)(F)F)c3)cc2)ccn1 [SORAFENIB]			2.92	3.18 to 3.24		
CNC(=O)c1cc(Oc2ccc(C3=NN(C(N)=S)C(c4ccc(C#N)cc4)C3)cc2)ccn1 (configuration not stated)		> 50	> 50	> 50		
CNC(=O)c1cc(Oc2ccc(C3CC(c4ccc([N+](=O)[O-])cc4)=NN3)cc2)ccn1 (configuration not stated)	8.03	28.9			> 50	> 50
CNC(=O)c1cc(Oc2ccc(C3CC(c4ccc(Cl)cc4)=NN3)cc2)ccn1 (configuration not stated)	15.3	10.9	20.5			
CNC(=O)c1cc(Oc2ccc(C3=NNC(c4ccc(F)cc4Cl)C3)cc2)ccn1 (configuration not stated)		11.5	13.7	24.2		
CNC(=O)c1cc(Oc2ccc(C3=NNC(c4ccc(OC)cc4)C3)cc2)ccn1 (configuration not stated)	11	9.64	13.1	7.74	> 50	> 50
CNC(=O)c1cc(Oc2ccc(C3=NNC(c4ccc(C#N)cc4)C3)cc2)ccn1 (configuration not stated)		15	17.4	9.91		
